Experimental data from ChEMBL document CHEMBL3632581, “Dimers of Melampomagnolide B Exhibit Potent Anticancer Activity against Hematological and Solid Tumor Cells” (J Med Chem, 2015).

Columns and labels:
CCRF-CEM = experiment: Cytotoxicity against human CCRF-CEM cells after 48 hrs by SRB assay; assay type: functional
Summary of the method: (§1)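 NCI-60 five-dose screen at 10−8 to 10−4 M. Cells were plated at 5,000–40,000/well in RPMI 1640 with 5% FBS and 2 mM L-glutamine, then preincubated 24 h, and time-zero plates were TCA-fixed. Compound was added from DMSO stocks and exposed 48 h at 37 °C. Cells were TCA-fixed, SRB-stained, and read at 515 nm. LC50 is the concentration halving the cell population through cell death.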

K562 = experiment: Cytotoxicity against human K562 cells after 48 hrs by SRB assay; assay type: functional; conditions: K562, 48 h; summary of the method: as §1
MOLT-4 = experiment: Cytotoxicity against human MOLT4 cells after 48 hrs by SRB assay; assay type: functional; conditions: MOLT-4, 48 h; summary of the method: as §1
RPMI-8226 = experiment: Cytotoxicity against human RPMI8226 cells after 48 hrs by SRB assay; assay type: functional; conditions: RPMI-8226, 48 h; summary of the method: as §1
[1] = Cytotoxicity against human EKVX cells after 48 hrs by SRB assay; assay type: functional; summary of the method: as §1
HOP-92 = experiment: Cytotoxicity against human HOP92 cells after 48 hrs by SRB assay; assay type: functional; conditions: HOP-92, 48 h; summary of the method: as §1
COLO 205 = experiment: Cytotoxicity against human COLO205 cells after 48 hrs by SRB assay; assay type: functional; conditions: COLO 205, 48 h; summary of the method: as §1
HCC 2998 = experiment: Cytotoxicity against human HCC2998 cells after 48 hrs by SRB assay; assay type: functional; conditions: HCC 2998, 48 h; summary of the method: as §1
HCT-116 = experiment: Cytotoxicity against human HCT116 cells after 48 hrs by SRB assay; assay type: functional; conditions: HCT-116, 48 h; summary of the method: as §1
HCT-15 = experiment: Cytotoxicity against human HCT15 cells after 48 hrs by SRB assay; assay type: functional; conditions: HCT-15, 48 h; summary of the method: as §1
HT-29 = experiment: Cytotoxicity against human HT-29 cells after 48 hrs by SRB assay; assay type: functional; conditions: HT-29, 48 h; summary of the method: as §1
SNB-75 = experiment: Cytotoxicity against human SNB75 cells after 48 hrs by SRB assay; assay type: functional; conditions: SNB-75, 48 h; summary of the method: as §1
U-251 = experiment: Cytotoxicity against human U251 cells after 48 hrs by SRB assay; assay type: functional; conditions: U-251, 48 h
Summary of the method: (§2)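 NCI-60 screen: cells grown in RPMI 1640 with 5% FBS and 2 mM L-glutamine, plated at 5,000–40,000 cells/well by doubling time, and preincubated 24 h at 37 °C before drug. Drug was diluted from DMSO stock and given at five concentrations, 10−4 to 10−8 M, for 48 h. Cells fixed with cold TCA, SRB stained, OD read at 515 nm against time-zero and vehicle plates. LC50 taken as the concentration that halves cell population through cell death.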

M14 = experiment: Cytotoxicity against human M14 cells after 48 hrs by SRB assay; assay type: functional; conditions: M14, 48 h; summary of the method: as §1
MDA-MB-435 = experiment: Cytotoxicity against human MDA-MB-435 cells after 48 hrs by SRB assay; assay type: functional; conditions: MDA-MB-435, 48 h; summary of the method: as §1
SK-MEL-2 = experiment: Cytotoxicity against human SK-MEL-2 cells after 48 hrs by SRB assay; assay type: functional; conditions: SK-MEL-2, 48 h; summary of the method: as §1
SK-MEL-28 = experiment: Cytotoxicity against human SK-MEL-28 cells after 48 hrs by SRB assay; assay type: functional; conditions: SK-MEL-28, 48 h; summary of the method: as §1
UACC-257 = experiment: Cytotoxicity against human UACC257 cells after 48 hrs by SRB assay; assay type: functional; conditions: UACC-257, 48 h; summary of the method: as §2
OVCAR-3 = experiment: Cytotoxicity against human OVCAR3 cells after 48 hrs by SRB assay; assay type: functional; conditions: OVCAR-3, 48 h; summary of the method: as §1
OVCAR-5 = experiment: Cytotoxicity against human OVCAR5 cells after 48 hrs by SRB assay; assay type: functional; conditions: OVCAR-5, 48 h; summary of the method: as §1
786-0 = experiment: Cytotoxicity against human 786-0 cells after 48 hrs by SRB assay; assay type: functional; conditions: 786-0, 48 h; summary of the method: as §1
A498 = experiment: Cytotoxicity against human A498 cells after 48 hrs by SRB assay; assay type: functional; conditions: A498, 48 h; summary of the method: as §1
RXF 393 = experiment: Cytotoxicity against human RXF393 cells after 48 hrs by SRB assay; assay type: functional; conditions: RXF 393, 48 h; summary of the method: as §1
TK-10 = experiment: Cytotoxicity against human TK10 cells after 48 hrs by SRB assay; assay type: functional; conditions: TK-10, 48 h; summary of the method: as §2
MCF7 = experiment: Cytotoxicity against human MCF7 cells after 48 hrs by SRB assay; assay type: functional; conditions: MCF7, 48 h
Summary of the method: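 NCI-60 screen: cells in RPMI 1640 with 5% FBS and 2 mM L-glutamine, preincubated 24 h at 37 °C. Compound was then added for 48 h at five concentrations (10−4 to 10−8 M). Cells were fixed with cold TCA and stained with 0.4% SRB in 1% acetic acid, and OD read at 515 nm. GI50 is the concentration halving net protein increase versus control.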

MDA-MB-231 = experiment: Cytotoxicity against human MDA-MB-231 cells after 48 hrs by SRB assay; assay type: functional; conditions: MDA-MB-231, 48 h; summary of the method: as §1
[2] = Cytotoxicity against human Hs 578T cells after 48 hrs by SRB assay; assay type: functional; summary of the method: as §1
T47D = experiment: Cytotoxicity against human T47D cells after 48 hrs by SRB assay; assay type: functional; summary of the method: as §2
[3] = Antileukemic activity against human AML01 cells after 24 hrs by annexin V/7-AAD staining-based flow cytometric analysis; assay type: functional, cell-based
Summary of the method: (§3)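 Primary AML specimens from consenting donors, isolated by Ficoll-Paque gradient and sometimes cryopreserved. Cells were held 1 h in serum-free IMDM with 20% BIT 9500, LDL and β-mercaptoethanol before drug (DMSO stock diluted in PBS, ≤0.5% DMSO final). Exposure was 24 h over 0.5-10 μM. Annexin V/7-AAD double-negative cells, normalized to vehicle, gave the EC50. Run in triplicate.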

[4] = Antileukemic activity against human AML03 cells after 24 hrs by annexin V/7-AAD staining-based flow cytometric analysis; assay type: functional, cell-based; summary of the method: as §3
[5] = Antileukemic activity against human AML04 cells after 24 hrs by annexin V/7-AAD staining-based flow cytometric analysis; assay type: functional, cell-based; summary of the method: as §3
[6] = Antileukemic activity against human AML05 cells after 24 hrs by annexin V/7-AAD staining-based flow cytometric analysis; assay type: functional, cell-based; summary of the method: as §3
[7] = Potency index, ratio of parthenolide EC50 to compound EC50 for human M9-ENL1 cells; assay type: functional
[8] = read-out: LC50 (the source's name)

C=C1C(=O)O[C@H]2[C@H]1CC/C(COC(=O)NCCCCCCCCNC(=O)OC/C1=C/CC[C@@]3(C)O[C@H]3[C@H]3OC(=O)C(=C)[C@@H]3CC1)=C\CC[C@@]1(C)O[C@@H]21
GI50 (CCRF-CEM): 250 nM
CC50 (CCRF-CEM; [8]): > 100000 nM
GI50 (K562): 340 nM
CC50 (K562; [8]): > 100000 nM
GI50 (MOLT-4): 330 nM
CC50 (MOLT-4; [8]): > 100000 nM
GI50 (RPMI-8226): 250 nM
CC50 (RPMI-8226; [8]): > 100000 nM
GI50 [1]: 1190 nM
CC50 [1, 8]: 4990 nM
GI50 (HOP-92): 170 nM
CC50 (HOP-92; [8]): 2290 nM
GI50 (COLO 205): 300 nM
CC50 (COLO 205; [8]): 3990 nM
GI50 (HCC 2998): 1200 nM
CC50 (HCC 2998; [8]): 5280 nM
GI50 (HCT-116): 190 nM
CC50 (HCT-116; [8]): 830 nM
GI50 (HCT-15): 340 nM
CC50 (HCT-15; [8]): 4180 nM
GI50 (HT-29): 220 nM
CC50 (HT-29; [8]): 2270 nM
GI50 (SNB-75): 1250 nM
CC50 (SNB-75; [8]): 9840 nM
GI50 (U-251): 570 nM
CC50 (U-251; [8]): 5130 nM
GI50 (M14): 270 nM
CC50 (M14; [8]): 4530 nM
GI50 (MDA-MB-435): 240 nM
CC50 (MDA-MB-435; [8]): 3740 nM
GI50 (SK-MEL-2): 600 nM
CC50 (SK-MEL-2; [8]): 17000 nM
GI50 (SK-MEL-28): 200 nM
CC50 (SK-MEL-28; [8]): 2120 nM
GI50 (UACC-257): 840 nM
CC50 (UACC-257; [8]): 8510 nM
GI50 (OVCAR-3): 330 nM
CC50 (OVCAR-3; [8]): 3320 nM
GI50 (OVCAR-5): 260 nM
CC50 (OVCAR-5; [8]): 4040 nM
GI50 (786-0): 240 nM
CC50 (786-0; [8]): 2930 nM
GI50 (A498): 1690 nM
CC50 (A498; [8]): 5830 nM
GI50 (RXF 393): 160 nM
CC50 (RXF 393; [8]): 640 nM
GI50 (TK-10): 280 nM
CC50 (TK-10; [8]): 2950 nM
GI50 (MCF7): 220 nM
CC50 (MCF7; [8]): 4300 nM
GI50 (MDA-MB-231): 200 nM
LC50 (MDA-MB-231): 1240 nM
GI50 [2]: 1170 nM
CC50 [2, 8]: > 100000 nM
GI50 (T47D): 320 nM
CC50 (T47D; [8]): > 100000 nM
EC50 [3]: 2600 nM
EC50 [4]: 2900 nM
EC50 [5]: 3700 nM
EC50 [6]: 2300 nM
Ratio EC50 [7]: 2
